Bioassay records deposited in PubChem by Broad Institute.
This is a sample that favours compounds with a hit; in the whole collection about 3.7% have one here.
FGF22 binding: shifts melting point of recombinant human FGF22. activity (Tm shift, normalised), % at 9.99 µM. recombinant FGF22 thermal shift, SYPRO orange fluorescence; percent of sucrose octasulfate shift, DMSO zero. hit rate 1.5% among 340,000. AID 651658. Q9HCT0;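 active = mean Tm shift, scaled 0 neutral to 100 positive control, at about 1.3% or above, every replicate too, limit read from the data; inconclusive = no clear call, values can overlap the other calls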
E-sel inducer: E-selectin induction on HUVECs | P16581 | HUVEC E-selectin immunofluorescence imaging; normalized: neutral wells 0, TNF-alpha wells 100 | activation, % at 7.58 µM | hit rate 0.37% among 260,000 | AID 686992;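 active = mean E-selectin-positive cell signal at least 10% of the positive control, reached in at least 60% of replicates, without over 20% cell loss; inconclusive = no rule given, readout overlaps actives, possibly toxicity-flagged; inactive = the rest, including those meeting only one limit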
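Test system – human umbilical vein endothelial cells (HUVEC), E-selectin induction · Input – 3,000 HUVEC seeded per well · Buffer or medium – EGM-2, gelatin · Compound dosing – single-point compound dose · Detection – immunofluorescence imaging · Measure – percent E-selectin-positive cells · Controls – TNF-alpha high, DMSO low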
DENV2 CPE: inhibitors of DENV2 cytopathic effect. CPE inhibition, % at 9.99 µM. DENV2-infected cells, cytopathic effect rescue, plate reader. AID 651640. hit rate 1.7% among 350,000; in the data active = CPE inhibition above about 20%, passing the limit was not always enough; inconclusive = no clear call, values can overlap the other calls; tested in BHK-21 cells;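 also: 0% = median of neutral control wells and 100% = median of positive control wells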
ERAP1 HTS inh: ERAP1 (human) enzyme inhibition | Q9NZ08 | recombinant ERAP1, Leu-AMC fluorescence, 60 min | AID 652197 | hit rate 0.15% among 340,000 | inhibition, % at 10.7 µM;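 active = mean replicate inhibition of at least 30%, or all replicates individually reaching that 30% level; inactive = mean below 30% and not every replicate reaching it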;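 also: 0% = neutral control wells and 100% = L-leucinethiol positive control wells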
Target sequence (Q9NZ08 whole entry, looked up): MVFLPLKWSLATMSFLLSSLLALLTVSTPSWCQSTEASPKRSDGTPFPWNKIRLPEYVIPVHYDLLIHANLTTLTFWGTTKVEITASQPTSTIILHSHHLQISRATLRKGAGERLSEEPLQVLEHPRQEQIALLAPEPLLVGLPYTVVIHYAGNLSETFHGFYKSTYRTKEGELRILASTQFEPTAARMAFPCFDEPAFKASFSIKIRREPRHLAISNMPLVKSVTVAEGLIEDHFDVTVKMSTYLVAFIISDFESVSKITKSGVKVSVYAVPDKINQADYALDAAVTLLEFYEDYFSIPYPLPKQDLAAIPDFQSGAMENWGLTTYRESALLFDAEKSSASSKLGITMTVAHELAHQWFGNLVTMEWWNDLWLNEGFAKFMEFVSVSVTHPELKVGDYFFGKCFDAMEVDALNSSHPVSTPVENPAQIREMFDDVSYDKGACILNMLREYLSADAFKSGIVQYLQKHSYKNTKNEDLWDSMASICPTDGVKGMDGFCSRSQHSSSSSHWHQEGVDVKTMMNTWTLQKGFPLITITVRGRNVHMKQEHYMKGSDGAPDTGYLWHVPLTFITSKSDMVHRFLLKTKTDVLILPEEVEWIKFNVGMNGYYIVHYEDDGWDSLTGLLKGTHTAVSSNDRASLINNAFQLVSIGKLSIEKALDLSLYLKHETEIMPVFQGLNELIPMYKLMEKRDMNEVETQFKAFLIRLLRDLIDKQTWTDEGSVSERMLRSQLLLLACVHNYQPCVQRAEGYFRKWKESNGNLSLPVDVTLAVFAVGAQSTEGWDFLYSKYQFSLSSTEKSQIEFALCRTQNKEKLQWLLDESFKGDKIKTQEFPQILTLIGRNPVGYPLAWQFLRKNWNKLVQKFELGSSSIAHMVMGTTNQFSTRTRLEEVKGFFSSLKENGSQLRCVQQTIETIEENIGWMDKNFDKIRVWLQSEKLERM
CFTR F508del cor: CFTR F508del correction in bronchial cells; CFBE cells, YFP halide quenching; stimulated with forskolin plus potentiator P3; % fluorescence drop versus neutral controls; activity (quench increase), % at 7.58 µM; hit rate 0.36% among 350,000; AID 720511;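 active = mean added fluorescence quench of at least 8% versus neutral control, with both replicates also reaching 8%; inconclusive = only one of the mean or replicate conditions met; inactive = mean below 8% and not both replicates reaching 8%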;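 also: cells transiently co-express mutant CFTR-F508del with the halide-sensitive YFP; corrector assay measuring rescue of mutant channel to the surface after 24 h compound exposure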
An asterisk follows results filed as active; u = inconclusive; x = no result given.

SMILES	FGF22 binding	E-sel inducer	DENV2 CPE	ERAP1 HTS inh	CFTR F508del cor
Cc1noc(C)c1S(=O)(=O)Nc1ccc2c(c1)C(=O)N([C@@H](C)CO)C[C@@H](C)[C@H](CN(C)S(=O)(=O)c1ccccc1)OCCCC[C@@H](C)O2	-1	0	94*	1	-1
C[C@@H](NC(=O)C[C@@H]1CC[C@@H]2[C@H](COC[C@H](O)CN2Cc2cc(F)ccc2F)O1)c1ccccc1	0	0	x	1	-1
COc1ccc(NC(=O)Nc2ccc3c(c2)CC(=O)N([C@@H](C)CO)C[C@@H](C)[C@H](CN(C)S(=O)(=O)c2ccc(F)cc2)O3)cc1	0	0	19	0	-1
Cc1ccnc(NC(=O)c2ccc(Cl)c(NC(=O)C(C)Oc3ccccc3)c2)c1 (configuration not stated)	43*	x	-4	-4	-5
CO[C@H]1CN(C)C(=O)c2ccc(NS(=O)(=O)c3ccccc3C)cc2OC[C@H](C)NC[C@@H]1C	0	0	16	4	1
C[C@@H]1CCCCO[C@@H](CN(C)C(=O)Nc2ccc(C(F)(F)F)cc2)[C@@H](C)CN([C@H](C)CO)C(=O)c2cc(NC(=O)Nc3ccc(C(F)(F)F)cc3)ccc2O1	0	0	4	x	3
O=C(NCC[C@@H]1CC[C@H](NS(=O)(=O)c2cccc(F)c2)[C@@H](CO)O1)C1CCCC1	0	0	-2	1	0
CNC(=O)C[C@@H]1CC[C@H]2[C@H](COc3ccc(NC(=O)c4cnccn4)cc3C(=O)N2C)O1	0	0	2	x	-1
CN1c2ccc(C#Cc3cccnc3)cc2[C@@H]2[C@@H](CCN2C(=O)c2cccc(F)c2)[C@H]1CO	0	0	59*	x	3
OC(CCN1CCC2(CC1)OCCO2)C(F)(F)F (configuration not stated)	43*	x	4	3	-2
NCC[C@H]1CC[C@H](NC(=O)C2CCCCC2)[C@H](CO)O1	0	0	7	-2	-3
Oc1ccc(/C=N/n2cc(-c3ccccc3)[nH]c2=S)cc1	44*	3	2	5	0
O=C(O)c1cc2nc3c(c(C(F)(F)F)n2n1)CCCC3	43*	x	5	-1	2
Cc1cccc(OCCN2C(=O)c3ccccc3C2=O)c1	0	x	-2	0	-1
COc1ccc(Br)cc1[C@H]1[C@H]2C=CC[C@@H](C)[C@@H]2C(=O)N1Cc1ccccc1	0	10	66*	x	-1
O=C(NC1CCCCC1)N[C@@H]1CC[C@@H](CCNS(=O)(=O)c2ccccc2)O[C@H]1CO	0	2	0	3	0
CCS(=O)(=O)N1CCC2(CC1)CN(Cc1ccccc1)[C@@H](CO)c1c2c2ccc(OC)cc2n1C	0	0	-6	2	4
COCCNC(=O)CS(=O)Cc1nc(-c2ccc(Cl)cc2)oc1C (configuration not stated)	0	0	64*	1	0
COc1ccccc1NS(=O)(=O)c1ccc(C)c(C(=O)Nc2cc(C)on2)c1	-1	0	0	-1	8.8*
CCNS(=O)(=O)c1ccc(NC(=S)NCC2CCCO2)cc1 (configuration not stated)	43*	-1	1	-5	3
O=C(NCCc1nc2ccccc2[nH]1)c1ccc([N+](=O)[O-])cc1	0	x	-3	8	x
O=C(NC[C@H]1N[C@H](CO)[C@@H]1c1ccc(C2=CCCCC2)cc1)c1ccc(F)cc1	0	0	44*	3	-7
Cc1ccc(S(=O)(=O)Nc2ccc3c(c2)C(=O)N([C@@H](C)CO)C[C@H](C)[C@@H](CN(C)S(=O)(=O)c2ccc(Cl)cc2)O3)cc1	0	0	-4	-2	1
O=C(Cn1ccc([N+](=O)[O-])n1)NCC1CCCO1 (configuration not stated)	0	0	27*	-1	-4
CCOc1ccc(NC(=O)Nc2ccc(NC(C)=O)cc2)cc1	0	x	-2	-1	x
SMILES	FGF22 binding	E-sel inducer	DENV2 CPE	ERAP1 HTS inh	CFTR F508del cor
O=C(NNC(=S)Nc1ccc(F)c(Cl)c1)c1ccccc1Br	2.1*	x	-4	-1	4
O=C(Cn1cc(COc2c(F)c(F)c(Br)c(F)c2F)nn1)c1ccc(O)cc1	1.8*	-1	-3	2	2
CSc1nnc(-c2ccc(Br)s2)n1C	0	-3	2	1	4
C[C@@H]1CCCCO[C@H](CN(C)Cc2ccncc2)[C@@H](C)CN([C@H](C)CO)C(=O)c2cc(NS(=O)(=O)c3ccccc3)ccc2O1	1	x	21*	-4	0
CCCC#Cc1ccc([C@@H]2[C@H]3CN(C(=O)Nc4ccc(F)cc4)CC(=O)N3[C@H]2CO)cc1	x	1	42*	5	3
C/C(=N\NC(=O)COc1ccc(C)cc1Br)c1cc([N+](=O)[O-])cs1	43*	x	-4	0	-2
COc1ccc(-c2ccnc(-c3ccc(O)cc3)n2)cc1	0	x	-3	12	11*
O=C(O)c1ccccc1-c1nc(-c2ccccc2)c(-c2ccccc2)[nH]1	0	x	-2	-3	13*
O=C(COC(=O)c1cc2c(s1)CCCCC2)NC1CCS(=O)(=O)C1 (configuration not stated)	0	x	-4	0	-1
O=C(COC(=O)c1ccc(O)cc1)NCC1CCCO1 (configuration not stated)	43*	1	6	-1	2
C[C@@H]1CN([C@H](C)CO)C(=O)c2cccc(NC(=O)Nc3ccc(F)cc3)c2O[C@@H]1CN(C)S(=O)(=O)c1cn(C)cn1	x	80*	x	x	-2
Cc1ccc(SCC(=O)Nc2nccs2)cc1	43*	0	12	3	3
C[C@@H]1CCCCO[C@@H](CN(C)Cc2ccccc2)[C@@H](C)CN([C@H](C)CO)C(=O)c2cc(NC(=O)c3ccncc3)ccc2O1	0	-1	u	0	3
COc1ccccc1S(=O)(=O)N[C@@H]1C=C[C@H](CC(=O)N2CCN(C)CC2)O[C@H]1CO	0	0	-7	2	6
C[C@@H](NC(=O)C[C@H]1CC[C@H]2[C@@H](COC[C@H](O)CN2C(=O)Nc2ccccc2)O1)c1ccccc1	0	0	50*	-1	-3
CCOC(=O)[C@H]1[C@H]2COc3ccc(Cl)cc3[C@H]2N2C(=O)CNC(=O)[C@@]12C	0	0	2	1	0
COc1cccc(N2C(=O)c3ccncc3C2=O)c1	x	x	x	3	x
